pIC50, pKi: −log10 of the molar value.
Experiments:
[1] = target: T1, Delta-type opioid receptor (Mus musculus, UniProt P32300); experiment: In vitro agonist activity for Opioid receptor delta 1 was determined in a mouse vas deferens assay; type: functional, tissue-based
[2] = target: Kappa-type opioid receptor (Mus musculus, UniProt P33534); experiment: Binding affinity against Opioid receptor kappa 1 using [3H]-U-69,593 as radioligand
In short: (§1)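 Whole-brain (minus cerebellum) membranes from male CD-1 mice in 50 mM Tris-HCl pH 7.4, preincubated 45 min at 37 °C. μ labelled with 0.7 nM [3H]DAMGO, κ with 1.2 nM [3H]U69593 (PEI-presoaked filters); 50 min at 25 °C in triplicate; nonspecific with 10 μM naloxone. IC50 by nonlinear regression, Ki by Cheng–Prusoff; mean ± SEM, n=3 unless stated.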

[3] = target: T1, Delta-type opioid receptor; experiment: Inv itro antagonist activity against Opioid receptor delta 1 in the presence of 30 nM naltrindole, in a mouse vas deferens assay; type: functional, tissue-based
In short: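 Isolated vasa deferentia from CD-1 mice (25–35 g) held in Mg2+-free Krebs buffer, oxygenated with 95% O2/5% CO2, at 37 °C. Electrical field stimulation: 50 ms trains of 2 ms pulses at 50 Hz, 60–70 V maximal, trains at 0.1 Hz. Agonist concentration–response curves built cumulatively in the presence of 30 nM naltrindole.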

[4] = target: T1, Delta-type opioid receptor; experiment: Binding affinity against Opioid receptor delta 1 using [3H][D-Ala2, D-Leu5]-enkephalin as radioligand
Mu-type opioid receptor = Mu-type opioid receptor (Mus musculus, UniProt P42866); experiment: Binding affinity against Opioid receptor mu 1 using [3H][D-Ala2, MePhe4, Gly-ol5]-enkephalin as radioligand; in short: as §1
Sequence of Mu-type opioid receptor (P42866 whole entry): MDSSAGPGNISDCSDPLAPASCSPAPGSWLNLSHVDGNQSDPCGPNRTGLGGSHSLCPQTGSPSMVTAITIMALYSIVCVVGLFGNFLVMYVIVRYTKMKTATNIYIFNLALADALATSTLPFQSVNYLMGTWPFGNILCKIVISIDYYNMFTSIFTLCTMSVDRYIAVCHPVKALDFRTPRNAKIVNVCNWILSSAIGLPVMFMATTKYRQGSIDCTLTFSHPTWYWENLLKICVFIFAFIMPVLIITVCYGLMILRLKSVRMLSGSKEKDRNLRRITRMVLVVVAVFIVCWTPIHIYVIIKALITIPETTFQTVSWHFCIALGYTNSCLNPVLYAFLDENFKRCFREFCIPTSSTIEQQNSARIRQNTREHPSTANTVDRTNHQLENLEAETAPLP

Mus musculus [5] = experiment: Antinociceptive activity in mouse abdominal constriction test after intracerebroventricular administration; type: functional, Abdomen
In short: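 Male Swiss mice (20-35 g); drug given icv by needle through the skull 1.5 mm right of bregma on the coronal suture (3.5 mm protrusion), 5 min before ip phenyl-p-benzoquinone (2 mg/kg, 10 mL/kg, at 37 °C).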

[6] = target: T1, Delta-type opioid receptor; experiment: In vitro antagonist activity against Opioid receptor delta 1 in the presence of 30 nM naltrindole, in a mouse vas deferens assay; type: functional, tissue-based
Mus musculus [7] = species on record: Mus musculus; experiment: Selectivity ratio of the affinity for kappa and delta opioid receptors (Ki kappa/Ki delta)
In short: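 Ratios of Ki values: δ Ki from [3H]DADLE (1 nM) on NG108-15 membranes; μ Ki from [3H]DAMGO (0.7 nM) and κ Ki from [3H]U69593 (1.2 nM) on mouse brain membranes; all 25 °C competition assays with Ki derived by Cheng–Prusoff.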

Sequence of Kappa-type opioid receptor (P33534 whole entry): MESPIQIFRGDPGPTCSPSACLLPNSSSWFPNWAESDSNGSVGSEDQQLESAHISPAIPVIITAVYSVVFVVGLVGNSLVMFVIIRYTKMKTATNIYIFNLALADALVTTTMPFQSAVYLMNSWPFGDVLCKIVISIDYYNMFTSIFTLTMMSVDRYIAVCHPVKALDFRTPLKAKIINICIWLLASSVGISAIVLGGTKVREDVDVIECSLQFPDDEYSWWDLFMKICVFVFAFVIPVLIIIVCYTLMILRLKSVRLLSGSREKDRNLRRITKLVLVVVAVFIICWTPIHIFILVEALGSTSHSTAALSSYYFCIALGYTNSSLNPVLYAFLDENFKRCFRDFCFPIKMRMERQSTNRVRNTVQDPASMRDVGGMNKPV
T1 sequence (P32300 whole entry): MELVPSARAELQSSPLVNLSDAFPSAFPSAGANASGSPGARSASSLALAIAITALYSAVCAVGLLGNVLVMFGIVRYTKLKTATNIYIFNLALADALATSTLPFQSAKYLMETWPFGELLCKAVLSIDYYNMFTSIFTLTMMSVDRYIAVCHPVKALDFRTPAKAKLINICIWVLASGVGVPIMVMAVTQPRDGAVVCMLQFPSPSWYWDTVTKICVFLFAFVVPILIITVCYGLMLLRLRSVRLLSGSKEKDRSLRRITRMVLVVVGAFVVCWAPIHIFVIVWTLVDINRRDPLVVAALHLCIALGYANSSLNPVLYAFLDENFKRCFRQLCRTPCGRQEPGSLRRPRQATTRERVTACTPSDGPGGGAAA

SMILES | pKi [2] | pKi [4] | pKi (Mu-type opioid receptor) | Selectivity ratio (Mus musculus [7]) | other results
CCN1CC[C@]2(c3cccc(O)c3)Cc3[nH]c(C(=O)N(CC)CC)c(C)c3C[C@H]2C1 (stereo in doubt; (-)-5b) [listing 1 of 2 here] | 5.87 | 9.05 | 6.89 | – | pIC50 [1]: 7.59; pIC50 [3]: 6.34
CCN1CC[C@]2(c3cccc(O)c3)Cc3[nH]c(C(=O)N(CC)CC)c(C)c3C[C@H]2C1 (racemic) [listing 1 of 2 here] | 5.89 | 8.72 | 6.39 | – | pIC50 [1]: 7.47; ED50 (Mus musculus [5]): 1.6 ug mouse-1; pIC50 [6]: 6.48
CCN1CC[C@]2(c3cccc(O)c3)Cc3[nH]c4ccccc4c3C[C@H]2C1 (stereo in doubt; (-)-3) [listing 1 of 2 here] | 6.78 | 5.71 | 5.79 | – | –
CCN1CC[C@]2(c3cccc(O)c3)Cc3[nH]c(C(=O)N(CC)CC)c(C)c3C[C@H]2C1 (racemic) [listing 2 of 2 here] | – | – | – | 690 | –
CCN(CC)C(=O)c1[nH]c2c(c1C)C[C@H]1CN(C)CC[C@]1(c1cccc(O)c1)C2 (racemic) | 6.30 | 8.68 | 7.03 | 240 | –
CCN1CC[C@]2(c3cccc(O)c3)Cc3[nH]c(C(=O)N(CC)CC)c(C)c3C[C@H]2C1 (stereo in doubt; (-)-5b) [listing 2 of 2 here] | – | – | – | 1480 | –
CCN1CC[C@]2(c3cccc(O)c3)Cc3[nH]c(C(=O)N(CC)CC)c(C)c3C[C@H]2C1 (stereo in doubt; (+)-5b) [listing 1 of 2 here] | – | – | – | 2 | –
C=CCN1C[C@H](C)N([C@H](c2ccc(C(=O)N(CC)CC)cc2)c2cccc(OC)c2)C[C@H]1C [SNC-80] | 5.87 | – | 5.89 | – | –
CCN1CC[C@]2(c3cccc(O)c3)Cc3[nH]c4ccccc4c3C[C@H]2C1 (racemic) [listing 1 of 2 here] | 6.48 | 8.15 | 5.68 | – | –
CCN1CC[C@]2(c3cccc(O)c3)Cc3[nH]c4ccccc4c3C[C@H]2C1 (racemic) [listing 2 of 2 here] | – | – | – | 50 | –
CCN1CC[C@]2(c3cccc(O)c3)Cc3[nH]c4ccccc4c3C[C@H]2C1 (stereo in doubt; (+)-3) [listing 1 of 2 here] | 6.11 | 8.66 | 5.58 | – | –
CCN(CC)C(=O)c1[nH]c2c(c1C)C[C@H]1CN(CC3CC3)CC[C@]1(c1cccc(O)c1)C2 (racemic) | 7.20 | 8.77 | 7.85 | 37 | –
Oc1ccc2c3c1O[C@H]1c4[nH]c5ccccc5c4C[C@@]4(O)[C@@H](C2)N(CC2CC2)CC[C@]314 [NALTRINDOLE] | 8.02 | 9.30 | 7.82 | 20 | –
CN1CC[C@]23c4c5ccc(O)c4O[C@H]2c2[nH]c4ccccc4c2C[C@@]3(O)[C@H]1C5 [OXYMORPHINDOLE] | 7.11 | 9.10 | 6.18 | 90 | –
CCN1CC[C@]2(c3cccc(O)c3)Cc3[nH]c4ccccc4c3C[C@H]2C1 (stereo in doubt; (-)-3) [listing 2 of 2 here] | – | – | – | 0.1 | –
CCN1CC[C@]2(c3cccc(O)c3)Cc3[nH]c(C(=O)N(CC)CC)c(C)c3C[C@H]2C1 (stereo in doubt; (+)-5b) [listing 2 of 2 here] | 5.22 | 5.45 | < 5.30 | – | –
CCN1CC[C@]2(c3cccc(O)c3)Cc3[nH]c4ccccc4c3C[C@H]2C1 (stereo in doubt; (+)-3) [listing 2 of 2 here] | – | – | – | 350 | –

Reference: ChEMBL document CHEMBL1130172, “Discovery of a novel class of substituted pyrrolooctahydroisoquinolines as potent and selective delta opioid agonists, based on an extension of the message-address concept” (J Med Chem, 1997)
